Active and inactive are the calls of the source. The calls are words filed in the database; no cut-off is given here. Where a SMILES comes first, the peptide text is derived from it.
Tests used:
Lipid bilayer [1] = experiment: Inhibition of PEG-induced DOPC/DOPE/DOPG/CH (50/30/10/10 mol%) (10 CH) small unilamellar vesicles fusion assessed as content mixing at 1:100 compound: lipid concentration preincubated for 10 mins followed by PEG addition by spectrofluorometric analysis (reference value: 33 %)
How it was run: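 Tb3+-loaded (8 mM TbCl3) and DPA-loaded (80 mM) SUVs, external probe removed by Sephadex G-75, mixed 1:1 at 200 μM total lipid in 10 mM TES, 100 mM NaCl, 1 mM EDTA, 1 mM CaCl2, pH 7.4, 37 °C; 2 μM peptide added 10 min before 6% (w/v) PEG; Tb/DPA fluorescence rise over time, normalized with detergent; inhibition relative to no-peptide control.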

Lipid bilayer [2] = experiment: Inhibition of PEG-induced DOPC/DOPE/DOPG/CH (40/30/10/20 mol%) (20 CH) small unilamellar vesicles fusion assessed as content mixing at 1:100 compound: lipid concentration preincubated for 10 mins followed by PEG addition by spectrofluorometric analysis
How it was run: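 Content mixing by Tb3+/DPA complex fluorescence. Vesicles loaded with 8 mM TbCl3 or 80 mM DPA, external probe removed by gel filtration. Mixed 1:1 at 200 μM lipid; peptide 2 μM added 10 min before 6% (w/v) PEG, 37 °C. Normalised to co-encapsulated and detergent-treated samples.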

inhibition (Lipid bilayer [1]): 5%
inhibition (Lipid bilayer [2]): inactive
SMILES: CC[C@H](C)[C@H](NC(=O)[C@H](CC(C)C)NC(=O)[C@H](C)NC(=O)[C@@H](NC(=O)[C@H](Cc1ccccc1)NC(=O)[C@H](CCCCN)NC(=O)[C@@H]1CCCN1C(=O)[C@H](CC(N)=O)NC(=O)[C@@H](NC(=O)[C@H](C)NC(=O)[C@H](CS)NC(=O)[C@H](Cc1ccccc1)NC(=O)CNC(=O)[C@H](CO)NC(=O)[C@H](CC(=O)O)NC(=O)[C@H](Cc1c[nH]c2ccccc12)NC(=O)[C@@H](NC(=O)[C@@H](N)[C@@H](C)O)[C@@H](C)O)C(C)C)C(C)C)C(=O)N[C@@H](CS)C(=O)N[C@@H](CCC(=O)O)C(=O)N[C@@H](C)C(=O)N[C@@H](CO)C(=O)NCC(=O)O (H-TTWDSGFCAVNPKFVALICEASG-OH)
